Compounds with a hit are over-represented: about 4% of the library has one in this group of screens.
FN deposition inh: inhibitors of fibronectin matrix deposition, primary screen, AH1F cells, Alexa488-fibronectin fluorescence, plate reader; AH1F fibroblasts, overnight; inhibition, % at 12.6 µM; 350,000 tested, 0.086% active;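 active = mean inhibition across replicates of 30% or more, regardless of how many single replicates reach that level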
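Material – AH1F fibroblast monolayer, labelled fibronectin deposition · Reagent – labelled fibronectin 24 nM · Timing – 1 h adhesion, overnight exposure · Measured by – fluorescence at 485 nm excitation, 525 nm emission · Read-out – inhibition of fibronectin deposition signal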
rRNA inh HTS: reduced GFP signal of wild-type E. coli, primary screen, bacterial rRNA inhibitor project, GFP/RFP fluorescence, OD600, single point; 350,000 tested, 1.6% active; E. coli WT GFP vs humanized-ribosome RFP mutants, 24 h; active compounds read low; DMSO median 0, no signal -100; GFP signal change (wild-type ribosome), % (concentration not given with the values);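 active = significant combined selectivity score with lowered wild-type GFP, culture density cut under 30%, mutant RFP and density less affected; inactive = any of these conditions unmet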
E-sel inducer: E-selectin induction in HUVECs, primary screen, imaging, HUVEC, immunofluorescence imaging, single point; P16581; normalized: neutral wells 0, TNF-alpha wells 100; activation, % at 7.58 µM; 260,000 tested, 0.37% active;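 active = mean E-selectin-positive cell signal at least 10% of the positive control, reached in at least 60% of replicates, without over 20% cell loss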
Target sequence (P16581 whole entry, looked up): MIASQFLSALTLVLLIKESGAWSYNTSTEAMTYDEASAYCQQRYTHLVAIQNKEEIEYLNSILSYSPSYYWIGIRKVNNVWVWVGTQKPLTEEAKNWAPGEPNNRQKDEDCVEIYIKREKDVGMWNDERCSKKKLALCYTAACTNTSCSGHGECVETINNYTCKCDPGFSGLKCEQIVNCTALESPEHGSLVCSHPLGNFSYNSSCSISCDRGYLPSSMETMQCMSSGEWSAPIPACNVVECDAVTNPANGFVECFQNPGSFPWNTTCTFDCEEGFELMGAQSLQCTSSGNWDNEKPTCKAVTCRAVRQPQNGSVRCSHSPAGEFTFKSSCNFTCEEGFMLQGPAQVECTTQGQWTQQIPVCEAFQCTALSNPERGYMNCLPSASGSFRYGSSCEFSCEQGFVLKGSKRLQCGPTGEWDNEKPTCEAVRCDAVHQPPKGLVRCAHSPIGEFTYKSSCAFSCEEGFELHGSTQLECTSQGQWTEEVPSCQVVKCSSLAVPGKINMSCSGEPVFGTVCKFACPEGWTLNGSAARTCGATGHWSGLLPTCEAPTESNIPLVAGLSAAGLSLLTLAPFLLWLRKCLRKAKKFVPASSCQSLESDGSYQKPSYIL
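System: HUVEC / Compound: single concentration / Signal: immunofluorescence imaging / Read-out: percent E-selectin-positive cells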
FGF22 binding: binders of human FGF22 protein, primary screen, FGF22 synaptogenesis inhibitor project, biophysical, thermal shift, single point; recombinant FGF22 thermal shift, SYPRO orange fluorescence; percent of sucrose octasulfate shift, DMSO zero; activity (Tm shift, normalised), % at 9.99 µM; 340,000 tested, 1.5% active; AID 651658, 2012;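 active = mean Tm shift, scaled 0 neutral to 100 positive control, at about 1.3% or above, every replicate too, limit read from the data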
Statin myotox sup: suppressors of statin myotoxicity in C2C12 myotubes, primary screen, cell-based, single point, plate reader | C2C12 myotubes + simvastatin, ATP luminescence, 48 h; scaled: DMSO 0, geranylgeraniol control 100 | rescue of ATP level, % at 7.49 µM | 330,000 tested, 0.78% active;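 active = mean ATP rescue above about 67%, or every replicate alone reaching that limit, limit read from the data, passing the limit was not always enough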;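 note: myotubes were challenged with 10 µM simvastatin during compound exposure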
SIRT5 block: SIRT5 desuccinylase inhibitors, primary screen, biochemical, fluorescence imaging, single point, set 5; Purified SirT5, succinyl-peptide AMC, trypsin-coupled fluorescence; inhibition, % at 15 µM; AID 652115, 2013; NAD-dependent protein deacylase sirtuin-5, mitochondrial (Homo sapiens), Q9NXA8; 330,000 tested, 1.1% active; in the data active = inhibition above about 15%
Numbers stand for hits; – = inactive; · = not tested or not shown; ! = not active in a repeat.

SMILES	FN deposition inh	rRNA inh HTS	E-sel inducer	FGF22 binding	Statin myotox sup	SIRT5 block
Cc1noc(C)c1NC(=O)Nc1cccc2c1O[C@@H](CN(C)Cc1ccc(C(F)(F)F)cc1)[C@H](C)CN([C@@H](C)CO)C2=O	·	–	252.1	–	–	–
O=C(NC1CCCCC1)[C@@H]1[C@@H](CO)[C@@H]2Cn3c(cccc3=O)[C@@H]2N1CC1CCCC1	·	–	–	·	·	21.5
COCC(=O)Nc1nc2ccccc2s1	–	·	·	·	–	·
Cc1c(C(=O)N2CCOCC2)oc2ccc(S(=O)(=O)N3CCCC3)cc12	–	·	·	·	121	·
CCS(=O)(=O)Nc1ccc2c(c1)C(=O)N(C)C[C@H](OC)[C@H](C)CN(C(C)=O)[C@H](C)CO2	–	–	–	–	–	–
C[C@@H]1CN([C@H](C)CO)C(=O)c2cccc(NC(=O)CCCCCC(=O)Nc3ccccc3N)c2O[C@@H]1CN(C)Cc1ccc(Oc2ccccc2)cc1	·	–	–	–	·	–
CC(C)=CCN1CCN(Cc2ccc3nsnc3c2)CC1CCO (centres undefined)	·	–	·	42.9	·	–
CCc1ccc2c(c1)C(c1ccc(N3CCOCC3)cc1)=NNC(c1ccncc1)=N2	–	-17.8	·	–	·	–
Cc1ccccc1CC1(CO)CCCN(Cc2ccccc2Cl)C1 (centres undefined)	–	-27.8	–	–	–	–
COc1cc2c(cc1OC)C(c1cccs1)CC(=O)N2 (centres undefined)	–	·	·	·	–	·
O=S(=O)([N-]c1nc2ccccc2nc1-[n+]1ccc(CCCc2ccccc2)cc1)c1cccs1	–	–	–	–	·	–
COCCCn1c(SCC(=O)NCc2ccco2)nc2sc3c(c2c1=O)CCC3	–	·	–	·	132	·
Cc1c(C(=O)N2CCOCC2)oc2ccccc12	–	–	–	–	–	16
COc1ccc(NC(=O)Cc2c(C(=O)O)n(C)c3ccccc23)cc1OC	–	–	–	43	·	–
O=C(O)c1ccc(CSc2nnc(-c3ccco3)n2-c2ccccc2)cc1	–	-34	·	–	·	–
CCOc1cccc(N2C(=O)CC(NCc3ccc(S(N)(=O)=O)cc3)C2=O)c1 (centres undefined)	·	·	·	·	78	·
COc1ccccc1-c1cccc([C@@H]2C[C@H]3[C@H](CON3C)CN2C(=O)CCc2ccccc2)c1	–	–	–	–	–	17
CC(C)NC(=O)N(C)C[C@@H]1Oc2ccc(NC(=O)CCCCCC(=O)Nc3ccccc3N)cc2CC(=O)N([C@H](C)CO)C[C@@H]1C	·	–	–	–	–	·
O=C(N/N=C/c1ccc2c(c1)OCO2)C1COc2ccccc2O1 (centres undefined)	·	–	·	–	–	–
C[C@H]1CN([C@@H](C)CO)C(=O)c2cc(NC(=O)Nc3ccc(F)cc3)ccc2O[C@@H]1CN(C)CC1CC1	·	–	–	–	·	·
COCC#Cc1ccc2c(c1)O[C@@H](CN(C)Cc1ccncc1)[C@H](C)CN([C@H](C)CO)S2(=O)=O	–	–	–	–	–	–
CC(C)NC(=O)N1[C@H](CO)[C@@H]2c3ccccc3N(C(=O)Nc3ccc(Cl)cc3)C[C@@H]21	·	–	–	·	–	–
C[C@H]1CN([C@@H](C)CO)S(=O)(=O)c2ccc(/C=C/c3ccccc3)cc2O[C@@H]1CN(C)C(=O)NC1CCCC1	–	–	–	–	–	32
O=C(NNc1nc2ccccc2s1)c1ccccc1F	·	-41	·	–	–	–
COc1ccc(C=NNc2nc3ccccc3s2)cc1	–	–	–	–	–	–
COc1ccc(NC(=O)N(C)C[C@H]2Oc3c(NC(=O)c4nc5ccccc5s4)cccc3C(=O)N([C@@H](C)CO)C[C@H]2C)cc1	–	–	–	–	–	20!
C[C@@H]1CN([C@H](C)CO)C(=O)c2cc(N(C)C)ccc2O[C@H]1CN(C)S(=O)(=O)c1ccccc1	·	–	–	–	–	32.5
Cc1ccc(S(=O)(=O)NC[C@@H]2CC[C@H]3[C@H](CN3Cc3cc(-c4ccccc4)on3)O2)cc1	·	·	·	·	·	–
CCC(=O)N1CCC2(CC1)CN(C(=O)c1ccccn1)[C@@H](CO)c1c2c2ccc(OC)cc2n1C	·	–	·	·	·	·

Assay outcomes deposited in PubChem BioAssay by Broad Institute.
